Activity calls are given as the source filed them. No cut-off for these calls is given here.
How the values were obtained:
[1] = target: T1, Androgen receptor/Baculoviral IAP repeat-containing protein 2 (Homo sapiens, UniProt P10275+Q13490); test: Induction of AR/cIAP1 interaction in human VCaP cells assessed as ubiquitin proteasome system mediated androgen receptor protein degradation by measuring reduction in DHT-stimulated KLK2 mRNA expression at 3 uM after 24 hrs by qPCR analysis; format: cell-based
In short: (§1)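 VCaP cells were held 2 days in phenol red-free RPMI + 5% charcoal-stripped FBS, then given 1 nM DHT with or without 3 μM compound for 24 h. RNA was isolated and cDNA made from 1 μg with oligo-dT. qPCR used the comparative Ct method, with values relative to vehicle = 1. Means ± SD, n = 3.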

[2] = target: T1, Androgen receptor/Baculoviral IAP repeat-containing protein 2; test: Induction of AR/cIAP1 interaction in human 22Rv1 cells assessed as ubiquitin proteasome system mediated androgen receptor protein degradation at 1 to 3 uM after 6 hrs by Western blot analysis; format: cell-based
In short: (§2)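 22Rv1 cells were treated with compound, or with separate ligands (30 μM or 3 μM each), for 6 h. Lysates in SDS buffer (0.1 M Tris pH 8.0, 1% SDS) were normalized by BCA, run on SDS-PAGE and immunoblotted. AR/GAPDH ratio was normalized to vehicle as 100. DC50 is the concentration giving 50% AR reduction; means ± SD, n = 3; t-test against vehicle.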

[3] = test system: VCaP; test: Cytotoxicity against human VCaP cells at 3 uM after 48 hrs by WST-8 assay; format: functional, cell-based
In short: (§3)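 Seeded at 5 × 10^3 cells/well; compound added after 24 h and incubated 48 h. WST-8 reagent then added for 0.5 h at 37 °C, 5% CO2, with absorbance read at 450 nm. A549, PC-3, LNCaP and VCaP were kept in RPMI-1640 + 10% FBS; HT1080 in DMEM + 10% FBS. Means ± SD, n = 3; Student's t-test against vehicle.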

[4] = target: T1, Androgen receptor/Baculoviral IAP repeat-containing protein 2; test: Induction of AR/cIAP1 interaction in human 22Rv1 cells assessed as ubiquitin proteasome system mediated androgen receptor protein degradation at 3 uM in presence of proteasome inhibitor MG132 after 6 hrs by Western blot analysis; format: cell-based
In short: (§4)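 22Rv1 or VCaP cells were given 3 μM degrader with or without 10 μM proteasome inhibitor over a time course. AR was detected by Western blot (SDS lysis, BCA normalization) and AR/GAPDH was normalized to vehicle as 100. Means ± SD, n = 3.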

[5] = test system: VCaP; test: Induction of apoptosis in human VCaP cells assessed as early apoptotic cells at 3 uM after 24 hrs by Annexin V-FITC/propidium iodide staining-based flow cytometry (reference value: 0.5%); format: functional
[6] = test system: VCaP; test: Induction of apoptosis in human VCaP cells assessed as caspase-3 activation at 3 uM in presence of proteasome inhibitor MG132 after 9 hrs by Western blot method; format: functional, cell-based
In short: (§5)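 VCaP cells were incubated 9 h with 3 μM compound and/or 10 μM proteasome inhibitor. Apoptotic markers were assessed by Western blot.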

[7] = test system: VCaP; test: Induction of apoptosis in human VCaP cells assessed as late apoptotic cells at 3 uM in presence of pan-caspase inhibitor zVAD-FMK after 24 hrs by Annexin V-FITC/propidium iodide staining-based flow cytometry (reference value: 0.1%); format: functional
[8] = test system: VCaP; test: Induction of apoptosis in human VCaP cells assessed as increase in cleaved PARP levels at 3 uM in presence of proteasome inhibitor MG132 after 9 hrs by Western blot method; format: functional, cell-based; in short: as §5
[9] = test system: HT-1080; test: Cytotoxicity against human HT1080 cells at 100 uM after 6 hrs by WST-8 assay; format: functional, cell-based
In short: (§6)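 WST-8 viability read at 450 nm after 6 h exposure to 100 μM compound. Reagent incubated 0.5 h at 37 °C. A549 and PC-3 were kept in RPMI-1640 + 10% FBS; HT1080 in DMEM + 10% FBS.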

[10] = test system: PC-3; test: Cytotoxicity against human PC3 cells at 100 uM after 6 hrs by WST-8 assay; format: functional, cell-based; in short: as §6
[11] = target: T1, Androgen receptor/Baculoviral IAP repeat-containing protein 2; test: Induction of AR/cIAP1 interaction in human 22Rv1 cells assessed as ubiquitin proteasome system mediated androgen receptor protein degradation at 3 uM after 6 hrs by Western blot analysis; format: cell-based; in short: as §2
[12] = test system: VCaP; test: Induction of apoptosis in human VCaP cells assessed as caspase-3 activation at 1 to 3 uM after 24 hrs by Western blot analysis; format: functional, cell-based
In short: (§7)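 VCaP cells were treated 24 h with compound, or with 3 μM compound plus graded pan-caspase inhibitor. Cleaved caspase-3 and cleaved PARP were detected by Western blot of SDS lysates normalized by BCA.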

[13] = test system: LNCaP; test: Cytotoxicity against human LNCAP cells expressing androgen receptor at 3 uM after 48 hrs by WST-8 assay; format: functional, cell-based; in short: as §3
[14] = test system: VCaP; test: Induction of apoptosis in human VCaP cells assessed as caspase-3 activation at 1 to 3 uM in presence of pan-caspase inhibitor zVAD-FMK after 24 hrs by Western blot analysis; format: functional, cell-based; in short: as §7
[15] = test system: VCaP; test: Induction of apoptosis in human VCaP cells assessed as viable cells at 3 uM in presence of pan-caspase inhibitor zVAD-FMK after 24 hrs by Annexin V-FITC/propidium iodide staining-based flow cytometry (reference value: 98.9%); format: functional; conditions: read-out: Activity
[16] = test system: VCaP; test: Induction of apoptosis in human VCaP cells assessed as increase in cleaved PARP levels at 1 to 3 uM after 24 hrs by Western blot method; format: functional, cell-based; in short: as §7
[17] = target: T1, Androgen receptor/Baculoviral IAP repeat-containing protein 2; test: Induction of AR/cIAP1 interaction in human 22Rv1 cells assessed as ubiquitin proteasome system mediated androgen receptor protein degradation at 3 uM by Western blot analysis; format: cell-based; conditions: TDE = time-dependent effect; in short: as §2
[18] = test system: PC-3; test: Cytotoxicity against human PC3 cells at 3 uM after 48 hrs by WST-8 assay; format: functional, cell-based; in short: as §3
[19] = test system: VCaP; test: Induction of apoptosis in human VCaP cells assessed as necrotic cells at 3 uM after 24 hrs by Annexin V-FITC/propidium iodide staining-based flow cytometry (reference value: 0.5%); format: functional
[20] = test system: VCaP; test: Induction of apoptosis in human VCaP cells assessed as increase in cleaved PARP levels at 1 to 3 uM in presence of pan-caspase inhibitor zVAD-FMK after 24 hrs by Western blot analysis; format: functional, cell-based; in short: as §7
[21] = test system: VCaP; test: Induction of apoptosis in human VCaP cells assessed as necrotic cells at 3 uM in presence of pan-caspase inhibitor zVAD-FMK after 24 hrs by Annexin V-FITC/propidium iodide staining-based flow cytometry (reference value: 0.5%); format: functional
[22] = test system: A549; test: Cytotoxicity against human A549 cells at 100 uM after 6 hrs by WST-8 assay; format: functional, cell-based; in short: as §6
[23] = target: T1, Androgen receptor/Baculoviral IAP repeat-containing protein 2; test: Induction of AR/cIAP1 interaction in human VCaP cells assessed as ubiquitin proteasome system mediated androgen receptor protein degradation by measuring reduction in DHT-stimulated PSA mRNA expression at 3 uM after 24 hrs by qPCR analysis; format: cell-based; in short: as §1
[24] = test system: VCaP; test: Induction of apoptosis in human VCaP cells assessed as late apoptotic cells at 3 uM after 24 hrs by Annexin V-FITC/propidium iodide staining-based flow cytometry (reference value: 0.1%); format: functional
[25] = target: T1, Androgen receptor/Baculoviral IAP repeat-containing protein 2; test: Induction of AR/cIAP1 interaction in human VCaP cells assessed as ubiquitin proteasome system mediated androgen receptor protein degradation at 3 uM in presence of proteasome inhibitor MG132 after 6 hrs by Western blot analysis; format: cell-based; in short: as §4
[26] = target: T1, Androgen receptor/Baculoviral IAP repeat-containing protein 2; test: Induction of AR/cIAP1 interaction in human VCaP cells assessed as ubiquitin proteasome system mediated androgen receptor protein degradation by measuring reduction in DHT-stimulated TMPRSS2 mRNA expression at 3 uM after 24 hrs by qPCR analysis; format: cell-based; in short: as §1
[27] = test system: HT-1080; test: Cytotoxicity against human HT1080 cells at 3 uM after 48 hrs by WST-8 assay; format: functional, cell-based; in short: as §3
[28] = test system: VCaP; test: Induction of apoptosis in human VCaP cells assessed as viable cells at 3 uM after 24 hrs by Annexin V-FITC/propidium iodide staining-based flow cytometry (reference value: 98.9%); format: functional; conditions: read-out: Activity
[29] = test system: A549; test: Cytotoxicity against human A549 cells at 3 uM after 48 hrs by WST-8 assay; format: functional, cell-based; in short: as §3
[30] = test system: VCaP; test: Induction of apoptosis in human VCaP cells assessed as early apoptotic cells at 3 uM in presence of pan-caspase inhibitor zVAD-FMK after 24 hrs by Annexin V-FITC/propidium iodide staining-based flow cytometry (reference value: 0.5%); format: functional
[31] = test system: VCaP; test: Induction of morphological changes in human VCaP cells at 3 uM after 24 hrs by phase contrast microscopic analysis; format: functional, cell-based
In short: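 VCaP cells were treated 24 h with 3 μM compound and imaged by phase-contrast microscopy.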

[32] = target: T1, Androgen receptor/Baculoviral IAP repeat-containing protein 2; test: Induction of AR/cIAP1 interaction in human VCaP cells assessed as ubiquitin proteasome system mediated androgen receptor protein degradation by measuring reduction in DHT-stimulated NKX3.1 mRNA expression at 3 uM after 24 hrs by qPCR analysis; format: cell-based; in short: as §1

T1 sequence (P10275 whole entry, looked up): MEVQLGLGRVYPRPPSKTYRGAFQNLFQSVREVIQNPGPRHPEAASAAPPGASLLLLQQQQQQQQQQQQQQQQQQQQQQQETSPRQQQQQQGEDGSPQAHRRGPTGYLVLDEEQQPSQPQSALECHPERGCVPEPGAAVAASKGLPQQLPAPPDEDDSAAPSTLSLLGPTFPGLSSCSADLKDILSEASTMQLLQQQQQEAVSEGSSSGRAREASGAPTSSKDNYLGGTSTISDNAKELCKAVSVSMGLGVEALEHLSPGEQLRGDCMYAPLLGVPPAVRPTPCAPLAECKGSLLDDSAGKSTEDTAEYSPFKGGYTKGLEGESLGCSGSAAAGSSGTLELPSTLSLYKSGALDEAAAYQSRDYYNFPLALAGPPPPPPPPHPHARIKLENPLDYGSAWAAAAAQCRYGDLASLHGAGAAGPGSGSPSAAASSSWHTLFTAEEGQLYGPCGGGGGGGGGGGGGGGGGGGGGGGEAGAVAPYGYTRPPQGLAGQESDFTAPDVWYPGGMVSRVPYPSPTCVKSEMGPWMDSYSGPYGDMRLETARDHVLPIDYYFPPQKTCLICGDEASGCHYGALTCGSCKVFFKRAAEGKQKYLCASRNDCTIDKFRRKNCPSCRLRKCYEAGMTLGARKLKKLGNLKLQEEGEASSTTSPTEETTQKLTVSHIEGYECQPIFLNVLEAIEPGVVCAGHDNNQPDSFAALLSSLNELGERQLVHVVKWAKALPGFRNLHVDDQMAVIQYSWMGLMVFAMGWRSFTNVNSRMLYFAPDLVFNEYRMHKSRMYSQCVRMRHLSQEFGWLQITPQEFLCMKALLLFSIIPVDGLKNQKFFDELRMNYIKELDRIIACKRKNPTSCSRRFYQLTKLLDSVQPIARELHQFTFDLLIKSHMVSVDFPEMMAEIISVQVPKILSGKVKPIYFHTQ
T1 sequence (Q13490 whole entry, looked up): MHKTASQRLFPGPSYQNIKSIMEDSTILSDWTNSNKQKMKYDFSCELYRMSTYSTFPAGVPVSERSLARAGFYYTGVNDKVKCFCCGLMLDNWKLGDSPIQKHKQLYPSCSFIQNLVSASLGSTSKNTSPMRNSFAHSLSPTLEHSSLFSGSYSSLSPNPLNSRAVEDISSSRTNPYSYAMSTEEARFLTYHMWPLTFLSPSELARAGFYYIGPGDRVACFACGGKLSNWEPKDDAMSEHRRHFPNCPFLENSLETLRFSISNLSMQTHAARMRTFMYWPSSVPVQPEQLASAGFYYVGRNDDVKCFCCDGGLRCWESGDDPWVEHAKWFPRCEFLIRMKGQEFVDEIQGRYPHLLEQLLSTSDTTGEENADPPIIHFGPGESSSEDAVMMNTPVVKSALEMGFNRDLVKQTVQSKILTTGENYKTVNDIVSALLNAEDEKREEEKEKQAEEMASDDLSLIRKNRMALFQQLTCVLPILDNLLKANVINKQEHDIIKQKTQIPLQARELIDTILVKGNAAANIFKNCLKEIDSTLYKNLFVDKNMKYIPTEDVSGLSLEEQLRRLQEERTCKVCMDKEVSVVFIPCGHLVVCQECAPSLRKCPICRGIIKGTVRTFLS

- Activity [1]: Active
- Activity [2]: Active
- Activity [4]: inactive
- Activity [11]: Active
- Activity [17]: Tde
- Activity [23]: Active
- Activity [25]: inactive
- Activity [26]: Active
- Activity [32]: Active
SMILES: CN[C@@H](C)C(=O)N[C@H](C(=O)N1CCC[C@H]1c1nc(C(=O)c2cccc(OCCOCCOCCOCCOc3ccc(Cn4c(C)c(C#N)c(-c5ccc(C#N)cc5)c4C)cc3)c2)cs1)C1CCCCC1
- Activity [3]: Active
- Activity [5]: 11.6%
- Activity [6]: inactive
- Activity [7]: 0.6%
- Activity [8]: inactive
- Activity [9]: Active
- Activity [10]: Active
- Activity [12]: Active
- Activity [13]: Active
- Activity [14]: inactive
- viability at 3 µM [15]: 96.8%
- Activity [16]: Active
- Activity [18]: inactive
- Activity [19]: 0.3%
- Activity [20]: inactive
- Activity [21]: 1.1%
- Activity [22]: Active
- Activity [24]: 0.4%
- Activity [27]: inactive
- viability at 3 µM [28]: 87.7%
- Activity [29]: inactive
- Activity [30]: 1.5%
- Activity [31]: Active

From ChEMBL document CHEMBL4219028, “Development of Protein Degradation Inducers of Androgen Receptor by Conjugation of Androgen Receptor Ligands and Inhibitor of Apoptosis Protein Ligands” (J Med Chem, 2018)
